Data reported in the array DNA melting data of Ke et al. (doi:10.1101/2024.01.08.574731).

Legend:
[1] = melting temperature; fluorescence melt of hairpins on a sequencing array, two-state fit, raised by 9.35 °C to match UV melts; conditions: sodium 0.088 M
In short: (§1)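 Two-state fits, bootstrapped, provided melting temperature and folding enthalpy from Cy3 fluorescence normalised to pre-quench Cy3 and to control constructs. Library hairpins with annealed Cy3 and quencher oligos were imaged on a sequenced MiSeq flow cell in 50 mM Na-HEPES pH 8.0, 25 mM NaCl, at 2.5 °C intervals up to 60 °C. Four replicates were combined with inverse-variance weighting. A 9.35 °C upward shift was applied to fitted temperatures to match UV melts.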

[2] = folding enthalpy; higher = less favourable; fluorescence melt of hairpins on a sequencing array, two-state fit; conditions: sodium 0.088 M
In short: as §1

GGTAGATCGAAAGATACC (((..(((....))))))
Tm [1]: 33.1 °C
folding enthalpy [2]: -19 kcal/mol

GGTAGCCGAAAGGCACC (((.(((....))))))
Tm [1]: 57.5 °C
folding enthalpy [2]: -18.7 kcal/mol

GGTAGCGAAAGCTAGACC ((((((....)))..)))
Tm [1]: 40.1 °C
folding enthalpy [2]: -14.3 kcal/mol

GGTAGCGAAAGCTCACC ((((((....))).)))
Tm [1]: 48.2 °C
folding enthalpy [2]: -16.8 kcal/mol

GGTAGCGAAAGCTCGACC ((((((....)))..)))
Tm [1]: 34.6 °C
folding enthalpy [2]: -15.1 kcal/mol

GGTAGCGAAAGCTTCACC ((((((....)))..)))
Tm [1]: 34.4 °C
folding enthalpy [2]: -13.8 kcal/mol

GGTAGCTCGAAAGAGACC (((..(((....))))))
Tm [1]: 28.3 °C
folding enthalpy [2]: -11.7 kcal/mol

GGTAGGCGAAAGCCCACC (((.(((....))).)))
Tm [1]: 51.9 °C
folding enthalpy [2]: -17.1 kcal/mol

GGTAGGGAAACCTACC ((((((....))))))
Tm [1]: 54.6 °C
folding enthalpy [2]: -38.5 kcal/mol

GGTAGGGGAAACCCTGCC ((.((((....)))).))
Tm [1]: 53.6 °C
folding enthalpy [2]: -39.5 kcal/mol

GGTAGTCGAAAGACCACC (((.(((....))).)))
Tm [1]: 45.7 °C
folding enthalpy [2]: -24.7 kcal/mol

GGTATAGAAATATACC ((((((....))))))
Tm [1]: 41.9 °C
folding enthalpy [2]: -26.4 kcal/mol

GGTATAGGAAACTATATC (.(((((....))))).)
Tm [1]: 31.2 °C
folding enthalpy [2]: -17.1 kcal/mol

GGTATAGGAAACTATGCC ((.((((....)))).))
Tm [1]: 43.2 °C
folding enthalpy [2]: -33.1 kcal/mol

GGTATCGAAAGATAAACC ((((((....)))..)))
Tm [1]: 30.4 °C
folding enthalpy [2]: -18.4 kcal/mol

GGTATCGAAAGATCGACC ((((((....)))..)))
Tm [1]: 27.8 °C
folding enthalpy [2]: -16.9 kcal/mol

GGTATCGAAAGATGTACC ((((((....)))..)))
Tm [1]: 32.5 °C
folding enthalpy [2]: -23.2 kcal/mol

GGTATCTCGAAAGAGACC (((..(((....))))))
Tm [1]: 35.2 °C
folding enthalpy [2]: -21.1 kcal/mol

GGTATGGAAACATACC ((((((....))))))
Tm [1]: 53.4 °C
folding enthalpy [2]: -41.9 kcal/mol

GGTATGGGAAACCATACC (((((((....)))))))
Tm [1]: 58 °C
folding enthalpy [2]: -45.3 kcal/mol

GGTATGGGAAACTATACC (((((.(....).)))))
Tm [1]: 41.4 °C
folding enthalpy [2]: -26.6 kcal/mol

GGTATGTCGAAAGACACC (((..(((....))))))
Tm [1]: 34.8 °C
folding enthalpy [2]: -12.1 kcal/mol

GGTATTCGAAAGAAGACC (((.(((....))).)))
Tm [1]: 50.8 °C
folding enthalpy [2]: -43.2 kcal/mol

GGTCAACGAAAGTTCACC (((.(((....))).)))
Tm [1]: 35.1 °C
folding enthalpy [2]: -22.3 kcal/mol

GGTCAAGAAATTGACC ((((((....))))))
Tm [1]: 52.7 °C
folding enthalpy [2]: -41.4 kcal/mol

GGTCAAGGAAACTCGACC ((((.((....)).))))
Tm [1]: 40.8 °C
folding enthalpy [2]: -26.6 kcal/mol

GGTCAAGGAAACTTGACC (((((((....)))))))
Tm [1]: 63.5 °C
folding enthalpy [2]: -43 kcal/mol

GGTCAATCGAAAGATACC (((..(((....))))))
Tm [1]: 26.9 °C
folding enthalpy [2]: -13.3 kcal/mol

GGTCACCGAAAGGTCACC (((.(((....))).)))
Tm [1]: 43.9 °C
folding enthalpy [2]: -25.6 kcal/mol

GGTCACGAAAGTGATACC ((((((....)))..)))
Tm [1]: 44.7 °C
folding enthalpy [2]: -11.7 kcal/mol

GGTCACGAAAGTGGCACC ((((((....)))..)))
Tm [1]: 47.6 °C
folding enthalpy [2]: -11.7 kcal/mol

GGTCACGAAAGTGGGACC ((((((....)))..)))
Tm [1]: 48 °C
folding enthalpy [2]: -23.4 kcal/mol

GGTCACGGAAACGTGGTC (..((((....))))..)
Tm [1]: 39.6 °C
folding enthalpy [2]: -16.8 kcal/mol

GGTCAGGGAAACCTGACC (((((((....)))))))
Tm [1]: 67.2 °C
folding enthalpy [2]: -36.6 kcal/mol

GGTCATGAAAATGACC ((((((....))))))
Tm [1]: 59.5 °C
folding enthalpy [2]: -38 kcal/mol

GGTCATGCGAAAGCAACC (((..(((....))))))
Tm [1]: 27 °C
folding enthalpy [2]: -8.01 kcal/mol

GGTCCACGAAAGTGACC (((.(((....))))))
Tm [1]: 52.5 °C
folding enthalpy [2]: -24.4 kcal/mol

GGTCCACGAAAGTGTACC (((.(((....))).)))
Tm [1]: 50 °C
folding enthalpy [2]: -21.7 kcal/mol
